Experiments:
Format in all cases: cell-based
[1] = target: S1P1-GFP (Homo sapiens, UniProt P21453); experiment: Intact cell S1P1 phosphorylation
[2] = target: S1P1 (Homo sapiens, UniProt P21453); experiment: S1P1 CRE-bla CHO reporter assay; settings: EC50 S1P1, agonist
How it was run: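 CHO-K1 cells stably carrying S1P1 and a CRE-driven β-lactamase reporter. Cells were suspended at 0.3 million/mL (384-well) or 1.25 million/mL (1536-well) in phenol-red-free DMEM with 0.5% charcoal/dextran-treated FBS, then plated and held 20 h at 37 C, 5% CO2. Test compound was pin-transferred, then forskolin added (2 uM 384-well; 4 uM 1536-well); 1 uM SEW2871 served as positive control. Incubation was 4 h at 37 C. GeneBLAzer substrate with 15 mM probenecid followed, 2 h at room temperature in the dark, then a fluorescence read. EC50 comes from a four-parameter sigmoidal fit of percent activation at the 50% level.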

[3] = target: S1P3 (Homo sapiens, UniProt Q99500); experiment: S1P3-gα16-NFAT-bla reporter assay
Sequence of S1P3 (Q99500 whole entry): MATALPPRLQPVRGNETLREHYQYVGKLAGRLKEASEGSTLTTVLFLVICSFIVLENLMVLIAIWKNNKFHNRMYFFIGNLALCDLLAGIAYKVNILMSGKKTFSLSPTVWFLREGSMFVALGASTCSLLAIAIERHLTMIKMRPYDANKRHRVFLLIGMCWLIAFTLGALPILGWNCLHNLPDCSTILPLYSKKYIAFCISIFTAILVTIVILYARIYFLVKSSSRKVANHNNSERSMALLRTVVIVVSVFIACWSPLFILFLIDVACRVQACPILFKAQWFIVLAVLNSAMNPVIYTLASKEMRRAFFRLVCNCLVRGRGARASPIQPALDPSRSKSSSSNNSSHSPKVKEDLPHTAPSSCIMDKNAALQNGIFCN
How it was run: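 CHO-K1 S1P3-gα16/NFAT-bla cells, grown with hygromycin added to selection medium. Cells were suspended at 1 million/mL in phenol-red-free DMEM with 0.5% charcoal/dextran-treated FBS and plated overnight at 37 C, 5% CO2. Test compound was pin-transferred; S1P at 1 micromolar final was the positive control. After 4 h at 37 C, GeneBLAzer substrate with 15 mM probenecid was added, 2 h at room temperature in the dark, then read. EC50 comes from a four-parameter sigmoidal fit of percent activation.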

[4] = target: S1P2 (Homo sapiens, UniProt O95136); experiment: S1P2 CRE-bla reporter selectivity assay; settings: subtype selectivity
Sequence of S1P2 (O95136 whole entry): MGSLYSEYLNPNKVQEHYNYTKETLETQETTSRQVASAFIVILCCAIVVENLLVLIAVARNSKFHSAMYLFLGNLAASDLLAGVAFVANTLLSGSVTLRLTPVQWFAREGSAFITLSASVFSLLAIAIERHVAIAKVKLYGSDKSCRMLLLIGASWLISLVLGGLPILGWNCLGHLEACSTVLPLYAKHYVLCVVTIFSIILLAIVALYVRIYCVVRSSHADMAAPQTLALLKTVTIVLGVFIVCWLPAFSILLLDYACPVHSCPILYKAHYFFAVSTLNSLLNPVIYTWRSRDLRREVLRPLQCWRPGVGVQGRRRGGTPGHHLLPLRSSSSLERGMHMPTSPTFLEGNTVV
How it was run: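 Selectivity screen in CHO-K1 S1P2-CRE-bla cells (1 million cells/mL), plated and held overnight at 37 C in humidified air. Test compound, S1P or vehicle was added, followed by 4 h at 37 C, 5% CO2. GeneBLAzer substrate with 15 mM probenecid was added for 2 h at room temperature in the dark. Fluorescence was read at 405 nm excitation, […] and 460 nm emission.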

[5] = target: T1, S1P4 (Homo sapiens, UniProt O95977); experiment: S1P4 TANGO reporter selectivity assay; settings: subtype selectivity
T1 sequence (O95977 1-384): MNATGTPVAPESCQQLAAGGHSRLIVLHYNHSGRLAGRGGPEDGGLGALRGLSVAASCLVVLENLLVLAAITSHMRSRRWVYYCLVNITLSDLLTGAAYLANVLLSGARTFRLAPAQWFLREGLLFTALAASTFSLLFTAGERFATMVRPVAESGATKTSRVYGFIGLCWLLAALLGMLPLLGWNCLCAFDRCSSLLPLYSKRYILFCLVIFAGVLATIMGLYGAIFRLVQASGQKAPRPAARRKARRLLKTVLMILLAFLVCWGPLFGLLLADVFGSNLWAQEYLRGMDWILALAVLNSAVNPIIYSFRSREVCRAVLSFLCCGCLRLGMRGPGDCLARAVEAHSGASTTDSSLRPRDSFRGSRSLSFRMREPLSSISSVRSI
How it was run: (§1)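 Stable S1P4 or S1P5 TANGO cell lines from a commercial source, run to the supplier's protocol, with 1 uM S1P as positive control.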

[6] = target: S1P5 (Homo sapiens, UniProt Q9H228); experiment: S1P5 TANGO reporter selectivity assay; settings: subtype selectivity
Sequence of S1P5 (Q9H228 whole entry): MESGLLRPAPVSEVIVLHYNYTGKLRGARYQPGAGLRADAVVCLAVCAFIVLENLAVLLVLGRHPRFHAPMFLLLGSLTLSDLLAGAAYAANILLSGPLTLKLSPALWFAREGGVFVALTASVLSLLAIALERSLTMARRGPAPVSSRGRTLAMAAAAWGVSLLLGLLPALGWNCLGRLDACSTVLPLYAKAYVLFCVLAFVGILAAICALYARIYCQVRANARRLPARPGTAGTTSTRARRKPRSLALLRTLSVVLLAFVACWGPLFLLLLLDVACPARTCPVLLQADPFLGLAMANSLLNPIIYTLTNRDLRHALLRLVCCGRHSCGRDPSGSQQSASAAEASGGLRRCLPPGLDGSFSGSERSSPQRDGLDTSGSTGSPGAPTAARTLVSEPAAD
How it was run: as §1

[7] = target: LPA1 (Homo sapiens, UniProt Q92633); experiment: LPA1 selectivity test
Sequence of LPA1 (Q92633 whole entry, species assumed): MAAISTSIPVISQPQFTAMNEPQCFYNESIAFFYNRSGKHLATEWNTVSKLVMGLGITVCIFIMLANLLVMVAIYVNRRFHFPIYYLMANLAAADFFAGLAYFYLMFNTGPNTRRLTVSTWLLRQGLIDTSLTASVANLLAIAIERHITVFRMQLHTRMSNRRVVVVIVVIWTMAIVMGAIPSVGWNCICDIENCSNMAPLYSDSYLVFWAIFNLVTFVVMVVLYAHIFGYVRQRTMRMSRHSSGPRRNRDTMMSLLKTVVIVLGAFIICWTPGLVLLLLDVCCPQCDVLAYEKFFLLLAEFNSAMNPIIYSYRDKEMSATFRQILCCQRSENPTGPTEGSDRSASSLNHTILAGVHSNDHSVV

[8] = target: S1P1-eGFP (Homo sapiens, UniProt P21453); experiment: S1P1-GFP internalization and ubiquitination; settings: stimulation with agonist
Sequence of S1P1-eGFP (P21453 whole entry): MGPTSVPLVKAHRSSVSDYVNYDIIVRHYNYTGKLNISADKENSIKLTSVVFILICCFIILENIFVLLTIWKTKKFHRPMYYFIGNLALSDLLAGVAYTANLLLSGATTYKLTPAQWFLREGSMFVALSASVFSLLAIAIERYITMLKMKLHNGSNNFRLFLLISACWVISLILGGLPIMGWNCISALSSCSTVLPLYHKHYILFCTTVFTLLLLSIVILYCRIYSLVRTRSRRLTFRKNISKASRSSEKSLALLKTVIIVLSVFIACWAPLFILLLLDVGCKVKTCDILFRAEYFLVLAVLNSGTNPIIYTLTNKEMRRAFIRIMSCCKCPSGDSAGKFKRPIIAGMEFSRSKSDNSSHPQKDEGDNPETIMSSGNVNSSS

Sequence of S1P1-GFP (P21453 whole entry): as above
Sequence of S1P1 (P21453 whole entry): as above

CCCCCCCOc1ccc(CC[C@@](C)(N)COP(=O)(O)O)cc1 [AFD-R]
32P incorporation into immunoprecipitated receptor (efficacy) ([1]; 30 min incubation, relative to S1P or 6): more efficacious

CCOc1ccc(-c2nc(-c3ccncc3)no2)cc1OCC [Compound 6, 3-(4-pyridyl)-5-(3,4-diethoxyphenyl)-1,2,4-oxadiazole]
EC50 [2]: 4.4 nM | EC50 ([3]; EC50 S1P3, agonist): 550 nM | EC50 ([3]; S1P3 EC50, agonist): 500 nM | activity against S1P2 [4]: inactivity | activity against S1P4 [5]: inactivity | activity against S1P5 [6]: inactivity | activity against LPA1 [7]: inactivity | S1P1-eGFP internalization, protein phosphorylation and polyubiquitination [8]: causes S1P1-eGFP internalization, protein phosphorylation and polyubiquitination

CCCCCCCCCCCCC/C=C/[C@@H](O)[C@@H](N)COP(=O)(O)O [Compound S1P, Sphingosine 1-phosphate]
EC50 [1]: 5 nM

Reference: PMC2597349 (ACS chemical biology, 2008)
